# Many of the other results were omitted from the sample, so hits are more common in it than they were.
# T cruzi growth-1 = T. cruzi intracellular proliferation inhibitors, primary screen, cell-based, beta-gal Tulahuen parasites, NIH3T3 host, luminescence | inhibition, % at 8.34 µM | T. cruzi beta-gal in NIH3T3, GalScreen luminescence, 90 h | 5.9% of 77,000 active;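 active = mean inhibition above about 93%, with at least 55% of replicates each passing it, limit read from the data, passing the limit was not always enough; inconclusive = only one of those two conditions holds; inactive = neither condition holds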
# IDH1 mut inh = inhibitors of IDH1 R132H reductase, primary screen, biochemical, plate reader, single point; Isocitrate dehydrogenase [NADP] cytoplasmic (Homo sapiens), O75874; diaphorase/resazurin fluorescence, 60 min; inhibition, % at 10 µM; 0.18% of 70,000 active; AID 624101, 2012; in the data active = inhibition above about 34%; inconclusive = no clear call, values can overlap the other calls; inactive = below about 11%;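 also: 0% = DMSO and 100% = no enzyme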
# Target sequence (O75874 whole entry R132H): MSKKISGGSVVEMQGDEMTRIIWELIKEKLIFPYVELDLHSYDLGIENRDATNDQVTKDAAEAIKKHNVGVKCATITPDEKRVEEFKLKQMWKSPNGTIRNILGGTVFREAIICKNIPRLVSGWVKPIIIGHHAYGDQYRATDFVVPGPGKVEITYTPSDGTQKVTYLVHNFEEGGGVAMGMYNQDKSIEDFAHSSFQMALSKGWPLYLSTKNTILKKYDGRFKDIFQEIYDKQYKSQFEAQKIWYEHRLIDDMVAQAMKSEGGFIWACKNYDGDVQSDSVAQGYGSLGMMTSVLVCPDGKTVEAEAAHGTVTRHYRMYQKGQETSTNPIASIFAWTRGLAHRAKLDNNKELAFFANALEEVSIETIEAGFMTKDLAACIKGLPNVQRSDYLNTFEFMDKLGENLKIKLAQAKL
# KDM4C inh = inhibitors of GASC-1 (KDM4C) histone demethylase, primary screen, biochemical, single concentration HTS; inhibition, % at 12.5 µM; 0.15% of 96,000 active; GST-KDM4C 2-372, H3K9me3 peptide, LANCE TR-FRET; Lysine-specific demethylase 4C (Homo sapiens), Q9H3R0; AID 720574, 2013;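 active = mean replicate inhibition above about 25%, with at least 55% of replicates also reaching it, limit read from the data, passing the limit was not always enough; inconclusive = only one of those two conditions met; inactive = neither condition met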
#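 Test system: N-terminal GST-fused human GASC-1 (KDM4C) fragment, residues 2-372; quantity: GASC-1 enzyme at 10 nM final in reaction; dosing: single dose; schedule: 30 min demethylation and 1 h detection at room temperature; signal: LANCE TR-FRET, excitation 340 nm, emissions 618 and 671 nm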
# T cruzi growth-2 = T. cruzi intracellular proliferation inhibitors, confirmation, cell-based, NIH3T3 host, beta-gal parasite, luminescence, cherry-pick; 72% of 5,600 active; T. cruzi beta-gal in NIH3T3, GalScreen luminescence, 90 h; inhibition, % at 8.35 µM; shares compounds with T cruzi growth-1;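 active = mean replicate inhibition above about 95% and at least 55% of replicates individually reaching it, limit read from the data; inconclusive = only one of the two criteria is met; inactive = neither criterion is met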
# T cruzi growth-3 = inhibitors of intracellular T. cruzi replication, confirmation, NIH3T3 host cells, beta-gal parasites, cherry-pick, set 2 | shares compounds with T cruzi growth-1 | T. cruzi beta-gal in NIH3T3, GalScreen luminescence, 90 h | inhibition, % at 2.09 µM | 21% of 5,600 active;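 active = mean inhibition above about 95%, with at least 55% of replicates also reaching it, limit read from the data; inconclusive = meets just one of the two conditions; inactive = meets neither condition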;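 also: plate controls were neutral control median for no effect and positive control median for full effect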
# 3T3 cytotox = cytotoxicity in mouse NIH/3T3 fibroblasts, confirmation, cytotoxicity control for T. cruzi proliferation inhibitor project, cell-based, cherry-pick, single point; shares compounds with T cruzi growth-1; NIH/3T3 viability, CellTiter-Glo ATP luminescence, 90 h; cytotoxicity (signal decrease), % at 8.35 µM; 14% of 5,600 active; AID 651742, 2012;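 active = mean signal decrease across replicates above about 35% based on untreated-well scatter, with enough replicates individually passing, limit read from the data; inconclusive = no rule stated though some were filed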;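 also: 0% = median of neutral control wells and 100% = median of positive control wells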
# 3T3 cytotox 2 = NIH/3T3 fibroblast cytotoxicity, confirmation, cytotoxicity control, cell-based, cherry-pick, single point, set 2; inhibition, % at 24.9 µM; AID 651744, 2012; shares compounds with T cruzi growth-1; NIH/3T3 viability, CellTiter-Glo ATP luminescence, 90 h; 56% of 5,600 active;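 active = mean loss of cell viability signal at or above a set limit, and enough replicates individually reaching it; inconclusive = meets only the mean limit or only the replicate share; inactive = meets neither condition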;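 also: 0% = median of neutral control wells and 100% = median of positive control wells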
# Numbers without * were called inactive; ? = inconclusive; . = no result given.
SMILES,T cruzi growth-1,IDH1 mut inh,KDM4C inh,T cruzi growth-2,T cruzi growth-3,3T3 cytotox,3T3 cytotox 2
CCCC#Cc1ccc2c(c1)O[C@@H](CN(C)CC1CC1)[C@@H](C)CN([C@@H](C)CO)S2(=O)=O,31,-1,0,.,.,.,.
CCCC#Cc1ccc([C@@H]2[C@@H](CO)N3CCCCN(Cc4cccnc4)C[C@H]23)cc1,?,.,-2,102*,35,8,82*
CC(C)CC#Cc1cnc2c(c1)C(=O)N([C@H](C)CO)C[C@@H](C)[C@H](CN(C)Cc1cccc(F)c1)O2,103*,-2,-2,106*,46,24,102*
COc1ccc(-c2oc3cc(O[C@@H]4O[C@@H](C)[C@H](O)[C@@H](O)[C@H]4O)cc(O)c3c(=O)c2O[C@@H]2O[C@H](CO)[C@@H](O)[C@H](O)[C@H]2O)cc1,.,0,.,.,.,.,.
COc1ccc(S(=O)(=O)N(C)C[C@@H]2Oc3cc(C#CC4CCCCC4)ccc3S(=O)(=O)N([C@@H](C)CO)C[C@H]2C)cc1,24,.,1,.,.,.,.
C[C@@H]1CN([C@H](C)CO)C(=O)c2cc(NC(=O)Nc3ccc(F)cc3)ccc2O[C@@H](C)CCCCO[C@H]1CN(C)C(=O)Nc1ccccc1,48,0,-3,.,.,.,.
CC(=O)N1CCCCN2[C@H](CO)[C@@H](c3ccc(C#Cc4ccccc4F)cc3)[C@H]2C1,103*,.,1,75,44,46*,104*
COc1cccc(C(=O)Nc2ccc3c(c2)C(=O)N(C)[C@H]2CC[C@@H](CC(=O)NCC4CC4)O[C@@H]2CO3)c1,7,.,1,.,.,.,.
O=C(C[C@H]1C=C[C@@H](NC(=O)C2CC2)[C@H](CO)O1)Nc1ccccc1,-20,2,-1,.,.,.,.
C[C@H](CO)N1C[C@H](C)[C@H](CN(C)Cc2cccc(F)c2)Oc2ncc(C#CCc3ccccc3)cc2C1=O,-74,2,13,.,.,.,.
C[C@@H]1CN([C@@H](C)CO)C(=O)c2cc(NS(=O)(=O)c3cn(C)cn3)ccc2O[C@@H](C)CCCCO[C@@H]1CN(C)Cc1ccc(C(=O)O)cc1,-1,.,1,.,.,.,.
Cc1noc(C)c1NC(=O)N(C)C[C@H]1OCCCC[C@H](C)Oc2ccc(NC(=O)C3CCCCC3)cc2C(=O)N([C@H](C)CO)C[C@H]1C,26,.,1,.,.,.,.
Cc1noc(C)c1NC(=O)N(C)C[C@@H]1Oc2c(NS(C)(=O)=O)cccc2C(=O)N([C@@H](C)CO)C[C@H]1C,52,2,-2,.,.,.,.
N#C[C@@H]1[C@H](c2ccc(C3=CCCCC3)cc2)[C@@H](CO)N1C(=O)NC1CCCCC1,92,.,1,.,.,.,.
C[C@H](CO)N1C[C@H](C)[C@H](CN(C)S(=O)(=O)c2ccccc2)OCCCC[C@H](C)Oc2ccc(NC(=O)Nc3ccccc3)cc2C1=O,100*,2,0,108*,65,-10,54*
O=S(=O)(c1ccc(F)cc1)N1CCCCN2[C@H](CO)[C@@H](c3ccc(C#CC4CC4)cc3)[C@@H]2C1,44,.,-1,.,.,.,.
O=C(C[C@@H]1C[C@@H]2c3cc(NC(=O)Nc4ccccc4)ccc3O[C@@H]2[C@H](CO)O1)NCC1CC1,102*,0,0,-32,-7,-31,-13
O=C(C[C@@H]1C[C@H]2c3cc(NC(=O)Nc4ccc(F)cc4)ccc3O[C@H]2[C@@H](CO)O1)NCC1CC1,-48,0,-1,.,.,.,.
COCC(=O)Nc1ccc2c(c1)C(=O)N(C)C[C@H](OC)[C@@H](C)CN(Cc1cc(F)ccc1F)[C@@H](C)CO2,27,0,1,.,.,.,.
C[C@@H]1CN([C@H](C)CO)C(=O)c2cc(NS(=O)(=O)c3ccc(Cl)cc3)ccc2O[C@H]1CN(C)Cc1ccc(C(F)(F)F)cc1,80,3,1,.,.,.,.
C[C@H]1CN([C@@H](C)CO)C(=O)c2cc(-c3ccncc3)cnc2O[C@@H]1CN(C)CC1CCCCC1,.,.,-1,.,.,.,.
Cc1ccc(-c2ccc3c(c2)O[C@@H](CN(C)C(=O)Nc2ccccc2)[C@@H](C)CN([C@H](C)CO)S3(=O)=O)cc1,.,-1,12,.,.,.,.
C[C@@H]1CN([C@H](C)CO)C(=O)c2cc(C#Cc3ccccn3)cnc2O[C@H]1CN(C)Cc1ccncc1,107*,.,2,104*,39,-14,2
Cc1noc(C)c1NC(=O)N(C)C[C@@H]1Oc2ccc(N(C)C)cc2C(=O)N([C@H](C)CO)C[C@H]1C,106*,.,1,-94,3,-18,10
C[C@@H]1CN([C@@H](C)CO)C(=O)c2cc(NS(=O)(=O)c3ccc(Cl)cc3)ccc2O[C@H]1CN(C)CC1CC1,?,0,6,1,20,8,31*
SMILES,T cruzi growth-1,IDH1 mut inh,KDM4C inh,T cruzi growth-2,T cruzi growth-3,3T3 cytotox,3T3 cytotox 2
Cc1ccc(S(=O)(=O)N2C[C@@H](O)COC[C@H]3O[C@H](CC(=O)NCc4ccc(Cl)c(Cl)c4)CC[C@@H]32)cc1,58,.,0,.,.,.,.
C[C@@H]1CN([C@H](C)CO)C(=O)c2cc(NS(=O)(=O)c3ccc(F)cc3)ccc2O[C@@H](C)CCCCO[C@@H]1CN(C)Cc1ccc2c(c1)OCO2,102*,-1,0,89,105*,71*,105*
Cc1noc(C)c1S(=O)(=O)Nc1cccc2c1O[C@H](CN(C)Cc1ccc(C(=O)Nc3ccccc3N)cc1)[C@H](C)CN([C@@H](C)CO)C2=O,?,.,0,101*,74,12,36*
O=C(c1cccc(F)c1)N1CC(=O)N2[C@H](C1)[C@H](c1ccc(-c3cccnc3)cc1)[C@@H]2CO,.,.,1,.,.,.,.
C[C@H](CO)N1C[C@H](C)[C@H](CN(C)Cc2ccc(-c3ccccc3)cc2)Oc2ccc(NC(=O)CCN3CCOCC3)cc2CC1=O,18,-1,2,.,.,.,.
C[C@@H]1CN([C@H](C)CO)S(=O)(=O)c2ccc(C#Cc3ccccc3F)cc2O[C@H]1CN(C)C(=O)c1ccc2c(c1)OCO2,125*,.,2,100*,106*,30,91*
C[C@@H]1CN([C@@H](C)CO)C(=O)c2cc(C#Cc3ccccc3F)cnc2O[C@@H]1CN(C)C(=O)Cc1ccccc1,71,0,-2,.,.,.,.
C[C@@H]1CN([C@@H](C)CO)C(=O)c2cc(C#Cc3ccccc3F)cnc2O[C@H]1CN(C)S(=O)(=O)c1ccccc1,121*,-10,-1,110*,76,19,25*
COc1ccc(CN(C)C[C@H]2Oc3ccc(NC(=O)Nc4cccc5ccccc45)cc3C(=O)N([C@H](C)CO)C[C@@H]2C)cc1,-2,-1,-1,.,.,.,.
CCC(=O)N1[C@@H]2c3ccc(-c4cccc(F)c4)c(=O)n3C[C@@H]2[C@@H](CO)[C@@H]1C(=O)N1CCCCC1,.,.,0,.,.,.,.

# From PubChem BioAssay
